Test results reported in ChEMBL document CHEMBL4680064, “Natural product inspired optimization of a selective TRPV6 calcium channel inhibitor” (RSC Med Chem, 2020).
Activity calls are given as the source filed them. No cut-off for these calls is given here.

Legend:
[1] = molecular target: T1, Transient receptor potential cation channel subfamily V member 6 (Homo sapiens) (UniProt Q9H1D0); assay: Inhibition of human TRPV6 expressed in HEK293 cells assessed as reduction in cadmium induced cytotoxicity by measuring increase in cell survival at 10 uM incubated for 24 hrs by XTT assay; assay type: cell-based
T1 sequence (whole entry): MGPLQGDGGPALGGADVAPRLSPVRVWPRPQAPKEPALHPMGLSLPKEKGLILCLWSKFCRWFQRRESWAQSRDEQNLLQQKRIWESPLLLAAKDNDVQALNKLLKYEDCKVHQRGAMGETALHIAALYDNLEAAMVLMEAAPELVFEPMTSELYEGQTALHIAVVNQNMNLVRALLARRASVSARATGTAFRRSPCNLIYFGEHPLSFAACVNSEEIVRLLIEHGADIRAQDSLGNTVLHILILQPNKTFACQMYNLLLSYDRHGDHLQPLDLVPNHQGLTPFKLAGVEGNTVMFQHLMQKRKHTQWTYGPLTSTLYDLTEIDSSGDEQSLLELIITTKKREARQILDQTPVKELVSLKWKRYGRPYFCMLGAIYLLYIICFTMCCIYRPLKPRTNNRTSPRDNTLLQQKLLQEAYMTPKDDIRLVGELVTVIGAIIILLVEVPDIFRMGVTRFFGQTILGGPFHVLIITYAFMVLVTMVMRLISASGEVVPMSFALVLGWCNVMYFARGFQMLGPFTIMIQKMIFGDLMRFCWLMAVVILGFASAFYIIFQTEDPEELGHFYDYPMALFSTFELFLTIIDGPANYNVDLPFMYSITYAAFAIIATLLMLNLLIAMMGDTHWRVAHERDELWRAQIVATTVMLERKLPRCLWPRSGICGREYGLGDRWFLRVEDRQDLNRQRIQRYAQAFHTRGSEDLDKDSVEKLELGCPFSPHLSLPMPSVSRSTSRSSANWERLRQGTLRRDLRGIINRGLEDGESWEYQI
Method in brief: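 HEK293 wt or HEK-hTRPV6 cells in DMEM with 10% FBS, glutamine, penicillin/streptomycin and non-essential amino acids. Seeded at 1.5 x 10⁴ cells/well and left 24 h, then given CdCl2 at 50 to 0.05 µM with or without test compound at 1.0 or 10 µM; blank was 0.01% DMSO. Incubation 24 h at 37 °C. XTT/PMS read for 2 h at A450−A650, as % viable versus blank. n = 4/concentration, 2 independent experiments.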

[2] = Inhibition of rat L-type calcium channel (diltiazem site) at 10 uM
[3] = Inhibition of SOCE in human MDA-MB-231 cells at 5 uM pretreated for 20 mins followed by Tg addition for 10 mins followed by CaCl2 addition by FLIPR assay; assay type: cell-based; conditions: mda-mb-231, 0.5 h, time 30 min
Method in brief: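 MDA-MB-231 cells at 6 x 10⁴ cells/well in phenol-red-free RPMI with 10% FBS, assayed 16 h later. Loaded in nominally Ca²⁺-free buffer with calcium-5 for 40 min at 37 °C. Compound, with GSK-7975A as reference, given for 20 min. After a 50 s baseline, thapsigargin was added and followed for 10 min, then CaCl2 was added. SOCE taken as AUC of the Ca²⁺ entry trace.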

[4] = test system: MCF7; assay: Antiproliferative activity against human MCF7 cells assessed as cell growth inhibition at 0.4 to 100 uM after 6 days by XTT assay; assay type: cell-based; conditions: mcf7, 144 h, dose 0.4-100 µM, time 6 day
Method in brief: (§1)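 Cells grown in RPMI with 10% FBS, 2 mM L-glutamine, penicillin/streptomycin and 1% non-essential amino acids. Seeded at 5 x 10³ cells/well and left 24 h at 37 °C, then treated at 100 μM to 0.4 μM. Exposure 6 days at 37 °C with fresh treatment medium every 48 h. Doxorubicin 10 μM and DMSO 0.01% served as controls. XTT with 1.25% PMS for 2 h; absorbance at 450 minus 650 nm, as % viable versus DMSO. Curves fitted by four-parameter non-linear regression. Mean ± SEM, n = 3/concentration, ≥3 independent experiments.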

[5] = test system: MDA-MB-231; assay: Antiproliferative activity against human MDA-MB-231 cells assessed as cell growth inhibition at 0.4 to 100 uM after 6 days by XTT assay; assay type: cell-based; conditions: mda-mb-231, 144 h, dose 0.4-100 µM, time 6 day; method in brief: as §1
[6] = test system: SK-OV-3; assay: Antiproliferative activity against human SK-OV-3 cells assessed as cell growth inhibition at 0.4 to 100 uM after 6 days by XTT assay; assay type: cell-based; conditions: human, sk-ov-3, 144 h, 100 µM; dose 0.4-100 µM, time 6 day
[7] = test system: HEK293; assay: Antiproliferative activity against wild type human HEK293 cells assessed as cell growth inhibition at 0.4 to 100 uM after 6 days by XTT assay; assay type: cell-based; conditions: hek293, 144 h, dose 0.4-100 µM, time 6 day
[8] = Inhibition of rat L-type calcium channel (verapamil site) at 10 uM
[9] = molecular target: D(1A) dopamine receptor (Homo sapiens, UniProt P21728); assay: Inhibition of human dopamine D1 receptor at 10 uM
D(1A) dopamine receptor, sequence (P21728 whole entry): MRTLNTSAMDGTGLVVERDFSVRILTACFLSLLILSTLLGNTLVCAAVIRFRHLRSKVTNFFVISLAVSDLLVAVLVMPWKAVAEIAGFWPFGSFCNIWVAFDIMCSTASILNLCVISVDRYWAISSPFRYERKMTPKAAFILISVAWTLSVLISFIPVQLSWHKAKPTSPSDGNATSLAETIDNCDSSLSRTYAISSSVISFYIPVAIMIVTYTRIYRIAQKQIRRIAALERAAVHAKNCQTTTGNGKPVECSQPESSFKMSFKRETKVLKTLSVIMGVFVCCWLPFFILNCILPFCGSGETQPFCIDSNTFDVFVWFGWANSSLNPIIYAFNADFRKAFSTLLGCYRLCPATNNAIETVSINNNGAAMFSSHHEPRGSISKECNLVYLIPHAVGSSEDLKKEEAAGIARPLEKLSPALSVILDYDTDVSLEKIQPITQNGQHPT

[10] = molecular target: Mu-type opioid receptor (Homo sapiens, UniProt P35372); assay: Inhibition of human mu-opioid receptor at 10 uM
Mu-type opioid receptor, sequence (P35372 whole entry): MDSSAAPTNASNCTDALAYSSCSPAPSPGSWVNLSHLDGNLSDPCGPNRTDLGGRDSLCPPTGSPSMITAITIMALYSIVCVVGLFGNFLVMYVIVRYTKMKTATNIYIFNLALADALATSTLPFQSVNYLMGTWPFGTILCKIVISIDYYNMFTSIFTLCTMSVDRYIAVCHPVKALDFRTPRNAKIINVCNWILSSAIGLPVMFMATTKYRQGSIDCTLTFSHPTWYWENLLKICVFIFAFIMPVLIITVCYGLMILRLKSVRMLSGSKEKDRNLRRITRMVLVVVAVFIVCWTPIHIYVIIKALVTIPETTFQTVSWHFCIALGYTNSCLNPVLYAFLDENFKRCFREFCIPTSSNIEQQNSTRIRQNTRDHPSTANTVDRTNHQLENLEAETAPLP

[11] = molecular target: Kappa-type opioid receptor (Homo sapiens, UniProt P41145); assay: Inhibition of human kappa-opioid receptor at 10 uM
Kappa-type opioid receptor, sequence (P41145 whole entry): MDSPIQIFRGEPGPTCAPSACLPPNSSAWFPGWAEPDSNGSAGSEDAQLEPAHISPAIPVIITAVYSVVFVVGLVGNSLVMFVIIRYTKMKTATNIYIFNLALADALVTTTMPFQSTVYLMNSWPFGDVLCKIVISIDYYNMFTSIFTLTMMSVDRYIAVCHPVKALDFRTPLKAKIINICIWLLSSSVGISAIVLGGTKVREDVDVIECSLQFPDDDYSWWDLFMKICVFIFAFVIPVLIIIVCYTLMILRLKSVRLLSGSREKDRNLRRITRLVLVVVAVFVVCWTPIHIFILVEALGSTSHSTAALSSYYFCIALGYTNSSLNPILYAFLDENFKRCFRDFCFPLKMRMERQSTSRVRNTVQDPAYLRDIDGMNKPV

[12] = molecular target: T2, 5-hydroxytryptamine receptor 1A (Homo sapiens, UniProt P08908); assay: Inhibition of human serotonin 5HT-1A receptor at 10 uM
T2 sequence (P08908 whole entry): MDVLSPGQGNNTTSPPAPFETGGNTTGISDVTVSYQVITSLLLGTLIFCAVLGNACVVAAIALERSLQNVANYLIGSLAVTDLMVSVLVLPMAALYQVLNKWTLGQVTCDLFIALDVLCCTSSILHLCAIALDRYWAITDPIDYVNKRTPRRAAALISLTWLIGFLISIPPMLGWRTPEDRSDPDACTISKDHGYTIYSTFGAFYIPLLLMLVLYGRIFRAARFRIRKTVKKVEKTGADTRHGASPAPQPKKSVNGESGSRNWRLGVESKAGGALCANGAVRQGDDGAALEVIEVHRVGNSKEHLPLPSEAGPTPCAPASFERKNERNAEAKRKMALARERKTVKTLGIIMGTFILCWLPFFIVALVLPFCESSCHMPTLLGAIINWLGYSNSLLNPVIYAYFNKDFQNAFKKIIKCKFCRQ

## O=c1ccc(CN2CCN([C@H]3CC[C@@](O)(c4cccc(C(F)(F)F)c4)CC3)CC2)c[nH]1
[1]
  inhibition: Active
[2]
  inhibition (INH): Not Active
[3]
  inhibition (INH): Not Active
[4]
  Activity: Non-Toxic
[5]
  Activity: Non-Toxic
[6]
  Activity: Non-Toxic
[7]
  Activity: Non-Toxic
[8]
  inhibition (INH): Not Active
[9]
  inhibition (INH): Not Active
[10]
  inhibition (INH): Not Active
[11]
  inhibition (INH): Not Active
[12]
  inhibition (INH): Not Active
